From publication PMC10938339 (ACS Omega, 2024)
Where two headings read alike, the source gives them in different places.

Experiments:
PPT1 [1] = target: T1, PPT1 (Homo sapiens, UniProt P50897); experiment: biochemical; details: for IC50: IC50 (95 % CI)
T1 sequence (P50897 28-306): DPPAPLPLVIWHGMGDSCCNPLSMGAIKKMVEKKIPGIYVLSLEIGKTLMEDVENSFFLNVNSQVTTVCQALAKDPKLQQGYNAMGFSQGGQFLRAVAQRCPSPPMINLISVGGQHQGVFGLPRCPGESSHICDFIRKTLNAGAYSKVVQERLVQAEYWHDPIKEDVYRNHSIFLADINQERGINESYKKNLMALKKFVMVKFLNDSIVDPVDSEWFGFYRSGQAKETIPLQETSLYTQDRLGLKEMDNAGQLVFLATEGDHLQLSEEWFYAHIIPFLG

PPT1 in HepG2 cells = target: T2, PPT1 in HepG2 cells (Homo sapiens, UniProt P50897); experiment: PPT1 inhibition in HepG2 cells; assay type: cell-based; details: intact cells treated 5 h, activity relative to DMSO control
T2 sequence (P50897 28-306): T1 sequence (P50897 28-306)
Procedure, shortened: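 HepG2 cells in DMEM + 10% FBS (37 °C, 5% CO2) were seeded overnight, then exposed to compound in medium for 5 h. They were lysed in MPER with protease inhibitor and 0.5% Triton X-100, spun at 14,000 rpm for 15 min, and protein-normalised. Lysates were assayed with MU-6S-Palm-βGlc plus β-glucosidase (4-MU fluorescence, Ex 365/Em 448, 4-MU standard curve). Biological duplicates, technical triplicates; activity relative to DMSO.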

[2] = target: T3, PPT1 in HepG2 cell extracts (Homo sapiens, UniProt P50897); experiment: PPT1 inhibition in HepG2 cell extracts; assay type: biochemical; details: cell extracts treated 1 h
T3 sequence (P50897 28-306): T1 sequence (P50897 28-306)
Procedure, shortened: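 HepG2 lysates, prepared as for cells (MPER, protease inhibitor, 0.5% Triton X-100, 14,000 rpm spin), were treated directly with compound for 1 h. PPT1 activity was then read with the MU-6S-Palm-βGlc/β-glucosidase assay, measuring 4-methylumbelliferone fluorescence. Biological duplicates with technical triplicates; percent activity expressed relative to DMSO control.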

[3] = cited from earlier work
[4] = tested on: neuroblastoma SH-SY5Y cell line; assay type: cell-based, human; details: 48 h treatment, alamarBlue 18 h; NA = not active
[5] = cited from earlier work; remark: listed apart in the source
PPT1 [6] = details: cited from earlier work

## CCN(CC)CCCC(C)Nc1c2ccc(Cl)cc2nc2ccc(OC)cc12 (centres unmarked) [Quinacrine]
PPT1 [1]
  IC50: ~169 µM

## COc1cc(C=O)ccc1O [Vanillin]
PPT1 [1]
  IC50: 647 µM

## CCCCCCCCCCC[C@@H](C[C@@H]1OC(=O)[C@H]1CCCCCC)OC(=O)[C@H](CC(C)C)NC=O [Orlistat]
PPT1 [1]
  IC50: 0.179 µM
PPT1 [1]; Spectrum Collection library screen, substrate 20 μM
  % Inhibition: 90.7%
PPT1 in HepG2 cells
  PPT1 inhibition in HepG2 cells (in words): poor PPT1 inhibition
[2]
  PPT1 inhibition in HepG2 cell extracts (in words): inhibited PPT1 in cell extracts
[3]
  oral absorption: poorly orally absorbed

## OC(c1cc(C(F)(F)F)nc2c(C(F)(F)F)cccc12)C1CCCCN1 (centres unmarked) [Mefloquine]
PPT1 [1]; compound 125 μM
  inhibition at 125 µM: ≤ 50%

## Cn1nnc2c(C(N)=O)ncn2c1=O [Temozolomide]
PPT1 [1]
  IC50: 236 µM

## CCN(CCO)CCCC(C)Nc1ccnc2cc(Cl)ccc12 (centres unmarked) [Hydroxychloroquine]
PPT1 [1]
  IC50: 109 µM
[4]
  SH-SY5Y IC50: did not reach a 50% decrease in cell viability at the highest concentration tested

## C[C@@H]1O[C@@H](OC[C@H]2O[C@@H](Oc3c(-c4ccc(O)c(O)c4)oc4cc(O)cc(O)c4c3=O)[C@H](O)[C@@H](O)[C@@H]2O)[C@H](O)[C@H](O)[C@H]1O [Rutin trihydrate]
PPT1 [1]
  IC50: ~156 µM

## CCOC(=O)[N-]c1cn(N2CCOCC2)n[o+]1 [Molsidomine]
PPT1 [1]
  IC50: > 100 µM

## Cc1ccc(C(=O)c2cc(O)c(O)c([N+](=O)[O-])c2)cc1 [Tolcapone]
PPT1 [1]
  IC50: 179 µM
[5]
  blood–brain barrier penetration: can penetrate the blood–brain barrier

## CO[C@H]1/C=C/O[C@@]2(C)Oc3c(C)c(O)c4c(O)c(c(/C=N/N5CCN(C6CCCC6)CC5)c(O)c4c3C2=O)NC(=O)/C(C)=C\C=C\[C@H](C)[C@H](O)[C@@H](C)[C@@H](O)[C@@H](C)[C@H](OC(C)=O)[C@@H]1C [Rifapentine]
PPT1 [1]
  IC50: 63.3 µM

## Cc1ncc([N+](=O)[O-])n1CCO [Metronidazole]
PPT1 [1]
  IC50: > 100 µM

## CC(CN1c2ccccc2Sc2ccccc21)N(C)C (centres unmarked) [Promethazine]
PPT1 [1]
  IC50: > 100 µM

## CCN(CC)CCNc1ccc(CO)c2sc3ccccc3c(=O)c12 [Hycanthone]
PPT1 [1]
  IC50: 111 µM

## CC(C)(C)NC1CCN(c2cc(NCc3ccc(Cl)cc3)nc3ccccc23)CC1 [GNS561]
PPT1 [6]; 1 μM after 3 h
  PPT1 inhibition: 25%
PPT1 [6]; 1 μM after 72 h
  PPT1 inhibition: 50%

## CCN(CC)CCCC(C)Nc1ccnc2cc(Cl)ccc12 (centres unmarked) [Chloroquine]
PPT1 [1]
  IC50: 47.2 µM

## CCN(CC)Cc1cc(Nc2ccnc3cc(Cl)ccc23)ccc1O [Amodiaquine]
PPT1 [1]
  IC50: 344 µM

## CCCCCCCCCC[C@@H]1C(=O)O[C@H]1CCc1ccc(OC)c(OC)c1 [Palmostatin B]
PPT1 [1]
  IC50: 0.0118 µM
PPT1 in HepG2 cells
  PPT1 inhibition in HepG2 cells (in words): poor PPT1 inhibition
[2]
  PPT1 inhibition in HepG2 cell extracts (in words): inhibited PPT1 in cell extracts

## CN(C)[C@@H]1C(O)=C(C(N)=O)C(=O)[C@@]2(O)C(O)=C3C(=O)c4c(O)cccc4[C@@](C)(O)[C@H]3C[C@@H]12 [Tetracycline]
PPT1 [1]
  IC50: > 100 µM

## TVB-3166
PPT1 [1]; FASN inhibitors tested against PPT1
  PPT1 inhibition (in words): did not inhibit PPT1

## Cc1ncc([N+](=O)[O-])n1CC(O)CCl (centres unmarked) [Ornidazole]
PPT1 [1]
  IC50: > 100 µM
